Measured values taken from ChEMBL document CHEMBL1687926, “14-Aminocamptothecins: their synthesis, preclinical activity, and potential use for cancer treatment” (J Med Chem, 2011).
Several values for one entry are separate records, joined by “and”; a condition that tells them apart may be missing. Equal values may be shown once.

Experiments:
A-375 = assay: Cytotoxicity against human A375 cells after 72 hrs by alamar blue assay; assay type: functional, cell-based; details: A-375, 72 h
In short: (§1)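 Cells seeded at 4 × 10³ per well and grown 24 h. Compounds dissolved in DMSO and diluted in medium to final concentrations, then incubated 72 h at 37 °C, 5% CO₂. Viable cells read by AlamarBlue; IC₅₀ taken as the concentration giving 50% growth inhibition.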

HT-29 [1] = assay: Antitumor activity against human HT-29 cells xenografted in nu/nu mouse assessed as tumor growth delay at 40 mg/kg, […]; assay type: functional; details: route oral
LNCaP = assay: Cytotoxicity against human LNCAP cells after 72 hrs by alamar blue assay; assay type: functional, cell-based; in short: as §1
PC-3 [2] = assay: Cytotoxicity against human PC3 cells after 72 hrs by alamar blue assay; assay type: functional, cell-based; details: PC-3, 72 h; in short: as §1
HT-29 [3] = assay: Antitumor activity against human HT-29 cells xenografted in nu/nu mouse assessed as tumor growth inhibition at 40 mg/kg, […]; assay type: functional; set-up: scale not given: the % may be the effect or the level left; details: route oral
[4] = Half life in CD-1 mouse brain at 50 mg/kg, ip by LC/MS/MS analysis; assay type: ADME, organism-based; set-up: dose 50 mg/kg, route intraperitoneal
In short: (§2)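 CD-1 mice (~25 g) given 50 mg/kg ip in 5% DMSO/5% Tween 80 in water; three mice per time point, sampled up to 480 min. Blood taken by cardiac puncture into EDTA, then whole brain excised and homogenized in water. Proteins precipitated with ice-cold acetonitrile containing propranolol internal standard; supernatant analysed by HPLC/MS/MS.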

NCI-H460 [5] = assay: Cytotoxicity against human H460 cells after 72 hrs by alamar blue assay in presence of 40 mg/ml HSA; assay type: functional, cell-based; details: NCI-H460, 72 h
In short: (§3)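 H460 cells seeded at 4 × 10³ per well and grown 24 h. Compounds then cocultured with cells for 72 h at 37 °C, with or without 40 mg/mL human serum albumin. Viability read by AlamarBlue; IC₅₀ = 50% growth inhibition. Ratio compares the IC₅₀ with HSA to the IC₅₀ without.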

[6] = Resistance ratio of IC50 for human MES-SA/Dx5 cells overexpressing MDR1 after 72 hrs to IC50 for human MESSA cells after 72 hrs; assay type: functional
In short: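 Cytotoxicity compared in MDR1-overexpressing lines and their parental wild-type lines. 72 h exposure at 37 °C, viability by AlamarBlue, IC₅₀ at 50% growth inhibition. Resistance ratio = IC₅₀ in overexpressing line / IC₅₀ in parental line.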

NCI-H69 = assay: Cytotoxicity against human H69 cells after 72 hrs by alamar blue assay; assay type: functional, cell-based; details: NCI-H69, 72 h; in short: as §1
[7] = AUC in CD-1 mouse brain at 50 mg/kg, ip by LC/MS/MS analysis; assay type: ADME, organism-based; set-up: dose 50 mg/kg, route intraperitoneal; in short: as §2
PC-3 [8] = assay: Antitumor activity against human PC3 cells xenografted in nu/nu mouse assessed as tumor growth delay at 40 mg/kg, po QD for 5 days followed by 2 days without treatment for 2 weeks; assay type: functional
In short: (§4)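 Female nude (nu/nu) mice (males for prostate model) implanted sc in the flank with tumor cells (1 × 10⁶ for H460). Dosing began at 100-150 mm³, 10 mice/group. Oral gavage in 5% DMSO/5% Tween 80/1% CMC in water, 5 days on/2 off per cycle, 2 or 4 cycles. Volume = length×width²/2, measured twice weekly. TGI = (1 − ΔT/ΔC)×100; TGD = extra days to reach 500 mm³ versus control.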

[9] = Cytotoxicity against human MESSA cells after 72 hrs by alamar blue assay; assay type: functional, cell-based; details: MES-SA; in short: as §1
[10] = Cytotoxicity against human bone marrow cell by CFU-GM assay; assay type: cell-based
[11] = Cmax in CD-1 mouse plasma at 50 mg/kg, ip by LC/MS/MS analysis; assay type: ADME, organism-based; set-up: dose 50 mg/kg, route intraperitoneal; in short: as §2
SK-MEL-2 = assay: Cytotoxicity against human SK-MEL-2 cells after 72 hrs by alamar blue assay; assay type: functional, cell-based; details: SK-MEL-2, 72 h; in short: as §1
PC-3 [12] = assay: Antitumor activity against human PC3 cells xenografted in nu/nu mouse assessed as tumor growth inhibition at 40 mg/kg, po QD for 5 days followed by 2 days without treatment for 2 weeks; assay type: functional; set-up: scale not given: the % may be the effect or the level left; in short: as §4
NCI-H460 [13] = assay: Ratio IC50 for human H460 cells after 72 hrs in presence of 40 mg/ml HSA to IC50 for human H460 cells after 72 hrs; assay type: functional; in short: as §3
[14] = Cmax in CD-1 mouse brain at 50 mg/kg, ip by LC/MS/MS analysis; assay type: ADME, organism-based; set-up: dose 50 mg/kg, route intraperitoneal; in short: as §2
[15] = Half life in CD-1 mouse plasma at 50 mg/kg, ip by LC/MS/MS analysis; assay type: ADME, organism-based; set-up: dose 50 mg/kg, route intraperitoneal; in short: as §2
Mus musculus [16] = assay: Toxicity in nu/nu mouse assessed as body weight loss at 40 mg/kg, po QD for 5 days followed by 4 days without treatment for 2 weeks; assay type: organism-based; set-up: dose 40 mg/kg, route oral; details: in vivo
IGROV-1 = assay: Cytotoxicity against human IGROV1 cells after 72 hrs by alamar blue assay; assay type: functional, cell-based; details: IGROV-1, 72 h; in short: as §1
NCI-H460 [17] = assay: Antitumor activity against human H460 cells xenografted in nu/nu mouse assessed as tumor growth inhibition at 40 mg/kg, po QD for 5 days followed by 2days without treatment for 2 weeks; assay type: functional; set-up: scale not given: the % may be the effect or the level left; in short: as §4
DU-145 = assay: Cytotoxicity against human DU145 cells after 72 hrs by alamar blue assay; assay type: functional, cell-based; details: DU-145, 72 h; in short: as §1
[18] = Ratio of IC50 for mouse bone marrow cell to IC50 for human bone marrow cell; assay type: cell-based; details: bone marrow cells
In short: (§5)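 CFU-GM colony assay in triplicate at 2 × 10⁴ cells per culture, using thawed normal human bone marrow or fresh mouse femoral marrow. Colonies were scored after 16-18 days. The IC50 or IC90 from each species gave the mouse/human ratio.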

H69AR = assay: Cytotoxicity against human H69AR cells overexpressing MRP1 after 72 hrs by alamar blue assay
NCI-H460 [19] = assay: Cytotoxicity against human H460 cells after 72 hrs by alamar blue assay; assay type: functional, cell-based; in short: as §1
[20] = Cytotoxicity against mouse bone marrow cell by CFU-GM assay; assay type: cell-based
In short: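 CFU-GM colony assay on normal human bone marrow (thawed) or mouse femoral marrow (freshly extracted). Human colonies scored after 16-18 days. IC₅₀ taken from triplicate assays.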

[21] = Resistance ratio of IC50 for human H69AR cells overexpressing MRP1 after 72 hrs s to IC50 for human H69 cells after 72 hrs
[22] = Cytotoxicity against human MES-SA/Dx5 cells overexpressing MDR1 after 72 hrs by alamar blue assay; assay type: functional, cell-based; details: MES-SA/Dx5, 72 h; in short: as §1
[23] = Ratio of drug level in brain to plasma in CD-1 mouse at 50 mg/kg, ip; assay type: ADME, organism-based; set-up: dose 50 mg/kg, route intraperitoneal; in short: as §2
[24] = Ratio of IC90 for mouse bone marrow cell to IC90 for human bone marrow cell; assay type: ADME, cell-based; details: bone marrow cells; in short: as §5
[25] = AUC in CD-1 mouse plasma at 50 mg/kg, ip by LC/MS/MS analysis; assay type: ADME, organism-based; set-up: dose 50 mg/kg, route intraperitoneal; in short: as §2
[26] = Tmax in CD-1 mouse brain at 50 mg/kg, ip by LC/MS/MS analysis; assay type: ADME, organism-based; set-up: dose 50 mg/kg, route intraperitoneal; in short: as §2
[27] = Tmax in CD-1 mouse plasma at 50 mg/kg, ip by LC/MS/MS analysis; assay type: ADME, organism-based; set-up: dose 50 mg/kg, route intraperitoneal; in short: as §2
HT-29 [28] = assay: Cytotoxicity against human HT-29 cells after 72 hrs by alamar blue assay; assay type: functional, cell-based; details: HT-29, 72 h; in short: as §1
Mus musculus [29] = assay: Toxicity in nu/nu mouse assessed as body weight loss at 40 mg/kg, po QD for 5 days followed by 2 days without treatment for 2 weeks; assay type: organism-based; set-up: dose 40 mg/kg, route oral; details: in vivo
In short: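 Female nude (nu/nu) mice (males for prostate model) bearing sc xenografts, dosing started at 100-150 mm³, 10/group. Oral gavage in 5% DMSO/5% Tween 80/1% CMC in water, QD 5 days on/2 off per cycle, 2 or 4 cycles. Body weight recorded twice weekly; maximum loss reported.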

NCI-H460 [30] = assay: Antitumor activity against human H460 cells xenografted in nu/nu mouse assessed as tumor growth delay at 40 mg/kg, po QD for 5 days followed by 2days without treatment for 2 weeks; assay type: functional; in short: as §4
Malme-3M = assay: Cytotoxicity against human MALME-3M cells after 72 hrs by alamar blue assay; assay type: functional, cell-based; in short: as §1

SMILES: CCc1c2c(nc3ccccc13)-c1c(N)c3c(c(=O)n1C2)COC(=O)[C@]3(O)CC
- IC50 (A-375): 7 nM
- Time (HT-29 [1]): 30 days
- IC50 (LNCaP): 120 nM
- IC50 (PC-3 [2]): 24 nM
- Activity (HT-29 [3]): 101%
- half-life [4]: 4 h
- IC50 (NCI-H460 [5]): 120 nM
- Ratio [6]: 3
- IC50 (NCI-H69): 110 nM
- AUC [7]: 750 ng·h/mL
- Time (PC-3 [8]): 45 days
- IC50 [9]: 4 nM
- IC50 ([10]; Homo sapiens, Bone marrow cell): 620 nM
- IC90 ([10]; human, bone marrow cells): 4500 nM
- Cmax [11]: 300 ng/mL
- IC50 (SK-MEL-2): 130 nM
- Activity (PC-3 [12]): 107%
- Ratio (NCI-H460 [13]): 10
- Cmax [14]: 300 ng/mL
- half-life [15]: 4.17 h
- Activity (Mus musculus [16]): 3% and 8%
- IC50 (IGROV-1): 20 nM
- Activity (NCI-H460 [17]): 84%
- IC50 (DU-145): 1200 nM
- selectivity ratio [18]: 6
- IC50 (H69AR): 240 nM
- IC50 (NCI-H460 [19]; Homo sapiens, NCI-H460, 72 h): 7 nM
- IC50 (NCI-H460 [19]; nci-h460): 12 nM
- IC50 [20]: 110 nM
- Ratio [21]: 2.2
- IC50 [22]: 12 nM
- Kp [23]: 70
- selectivity ratio [24]: 650
- AUC [25]: 1070 ng·h/mL
- Tmax [26]: 1 h
- Tmax [27]: 1 h
- IC50 (HT-29 [28]): 300 nM
- Activity (Mus musculus [29]): 4%
- Time (NCI-H460 [30]): 14 days
- IC50 (Malme-3M): 1200 nM
